Assay results from different studies.
Lines come from different studies, so protocols differ.
FAP: Prolyl endopeptidase FAP (FAP, Homo sapiens, UniProt Q12884)
CXCR4: C-X-C chemokine receptor type 4 (CXCR4, Homo sapiens, UniProt P61073)
SRC: Proto-oncogene tyrosine-protein kinase Src (SRC, Homo sapiens, UniProt P12931)

Compound	target	effect on	mode	concentration	inhibition
Cn1cc(-c2cccc(N3CCc4c(sc5c4CC(C)(C)C5)C3=O)c2CO)cc(Nc2ccncn2)c1=O	Cyclin-dependent kinase 9, with cyclin K (CDK9, Homo sapiens, UniProt P50750)	enzyme activity	inhibitor	1 µM	11%
N#C[C@@H]1CC(F)(F)CN1C(=O)CNC(=O)c1ccnc2ccccc12	FAP	enzyme activity	inhibitor	1 nM	1%
O=C(Nc1cccnn1)N1CCN([C@@H]2CCOc3cc(C(F)(F)F)ccc32)CC1	CXCR4	cell-free assay	–	20 µM	-21%
N=C(N)c1ccc2cc(OC(=O)c3ccc(N=C(N)N)cc3)ccc2c1	FAP	enzyme activity	inhibitor	10 µM	25%
C#Cc1n[nH]c2c(-c3cn([C@@H](C)c4ccccn4)c(=O)[nH]c3=O)cc(F)cc12	SRC	enzyme activity	inhibitor	0.1 µM	12.9%
Cc1ncc(C)n2nc(/C=C/c3nc(N4CCCC4)cc(N4CCOCC4)n3)nc12	CXCR4	cell-free assay	–	10 µM	-8%
Cn1cc(-c2cc(F)cc(N3CCn4c(cc5c4CCCC5)C3=O)c2CO)cc(Nc2ccc(N3CCN(C4COC4)CC3)cn2)c1=O	Cyclin-dependent kinase 1, with cyclin B (CDK1, Homo sapiens, UniProt P06493)	enzyme activity	inhibitor	0.1 µM	8%
CCOC(=O)c1ccc(OC(=O)CCCCCNC(=N)N)cc1	Stromelysin-2 (Homo sapiens, UniProt P09238)	enzyme activity	inhibitor	10 µM	12%
C#Cc1n[nH]c2c(-c3cn([C@@H](C)c4ccccc4)c(=O)[nH]c3=O)cc(F)cc12	SRC	enzyme activity	inhibitor	0.1 µM	8.4%
